# Screens from PubChem.
# Rows were chosen to be rich in hits. Some 1.2% of all compounds tested hit in one or more screens of this group.
# Rce1 inh: yeast Rce1p protease inhibitors, primary screen, biochemical, fluorescence, cell-free homogeneous. CAAX prenyl protease 2 (Saccharomyces cerevisiae (strain ATCC 204508 / S288c)), Q03530. calls only. 290,000 tested, 0.27% active. yeast membranes, quenched prenylated peptide cleavage fluorescence;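 active means fall in fluorescence gain of 50% or more versus controls, with final raw signal at or below 3038400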;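 further: plate controls were neutral control wells for no effect and wells lacking membranes for full effect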
# Target sequence (Q03530 whole entry, looked up): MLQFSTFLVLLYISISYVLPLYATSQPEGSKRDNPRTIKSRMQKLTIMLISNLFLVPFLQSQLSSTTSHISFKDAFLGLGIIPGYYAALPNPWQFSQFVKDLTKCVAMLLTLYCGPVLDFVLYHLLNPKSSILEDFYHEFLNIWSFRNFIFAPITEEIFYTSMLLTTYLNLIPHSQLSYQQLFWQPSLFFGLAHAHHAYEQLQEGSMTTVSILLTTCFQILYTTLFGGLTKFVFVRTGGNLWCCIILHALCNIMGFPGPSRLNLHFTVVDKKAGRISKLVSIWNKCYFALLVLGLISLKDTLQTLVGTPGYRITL
# procasp3 activ: activators of human procaspase-3 D3A mutant, primary screen, biochemical, absorbance, PC-3 D3A mutant, single concentration; Caspase-3 (Homo sapiens), P42574; recombinant procaspase-3 D3A, Ac-DEVD-pNA absorbance 405 nm; activation, % at 8.5 µM; 330,000 tested, 0.11% active; AID 463141, 2010;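 active means activation above the mean of all tested compounds plus 3 SD, cut at about 21% in these data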;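 further: 0% = DMSO alone and 100% = DMSO wells spiked with extra 5 µM PC-3 D3A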
#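 material = Procaspase-3 D3A mutant | probe or stimulus = Ac-DEVD-pNA | compound = single dose, 8.5 µM nominal compound, 0.8% DMSO | timing = 1 h preincubation, 2 h reaction | measured by = 405 nm absorbance of p-nitroaniline, reads at 0 and 120 min | benchmarks = DMSO-only low control, 5 µM PC-3 D3A high control | repeats = singlicate, each compound tested once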
# Lipid droplet: inhibitors of hepatocyte lipid droplet formation, primary screen, imaging, high-throughput imaging, BODIPY stain; AML12 mouse hepatocytes, oleate lipid droplets; AID 1656, 2009; 240,000 tested, 0.4% active; inhibition, % at 6.5 µM;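 active means lipid droplet intensity inhibited by at least 50%, with more than 500 cells counted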
#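 Material: mouse AML12 hepatocyte cell line, fixed after treatment; Timing: compound with oleate, overnight; Technique: high-content imaging of BODIPY-stained droplets and DAPI nuclei; Probe or stimulus: oleate, 100 µM final; Dosing: compound at 6.5 µM only.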
# procasp7 counter: procaspase-7 activators, primary screen, counter-screen for procaspase-3 activator project, biochemical, absorbance, HTS, human | Caspase-7 (Homo sapiens), P55210 | activation, % at 8.5 µM | 330,000 tested, 0.093% active | AID 463210, 2010 | recombinant procaspase-7, Ac-DEVD-pNA absorbance 405 nm; D23A/D198A/D206A triple mutant, cannot self-cleave; scale: DMSO 0, 5 µM enzyme 100;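 active means percent activation above the screen-wide mean plus 3 SD, cut at about 25% in these data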
# Target sequence (P55210 whole entry D23A/D198A/D206A): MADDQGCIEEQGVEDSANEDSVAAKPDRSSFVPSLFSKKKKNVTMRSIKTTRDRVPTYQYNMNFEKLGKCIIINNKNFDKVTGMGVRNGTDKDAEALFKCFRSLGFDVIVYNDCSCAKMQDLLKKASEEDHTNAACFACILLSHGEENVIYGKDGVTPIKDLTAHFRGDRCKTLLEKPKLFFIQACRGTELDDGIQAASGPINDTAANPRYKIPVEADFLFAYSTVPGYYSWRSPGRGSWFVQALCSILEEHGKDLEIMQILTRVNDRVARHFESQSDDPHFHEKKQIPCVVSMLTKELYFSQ
#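 buffer or medium = Zinc-free HEPES/NaCl buffer, pH 7.4 | material = Procaspase-7 triple mutant (PC-7 D3A) | input = 2 µM procaspase-7 mutant as dispensed | signal = Epi-absorbance of released pNA at 405 nm, two timepoints | timing = 1 h preincubation, 2 h reaction | replicates = singlicate compound testing | evaluation = % activation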
# p-CIP stab down: p/CIP-EGFP fusion destabilizers, primary screen, fluorescence, F442A cells | Q05BA5 | 16 h | decrease of EGFP signal, % at 10 µM | 290,000 tested, 0.01% active;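 active means EGFP signal decrease of at least 30% at 10 µM or well 3 SD below plate mean, unless failing retest; inactive means the rest, including hits failing retest or dose response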
# GAA850 FXN act: FXN promoter activators, primary screen, cell-based, luciferase luminescence, HEK293 lucGAA850 | HEK293 lucGAA850 FXN promoter luciferase reporter, 24 h; percent of 10 µM SAHA response | activation, % at 6 µM | 360,000 tested, 0.56% active | AID 540364, 2011;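 active means activation above the average of all compounds screened plus 3 SD, cutoff fixed separately per campaign, cut at about 7.5% in these data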;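 further: 0% = DMSO wells and 100% = 10 µM SAHA wells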
# GAA30 counter: GAA30 FXN promoter activators, confirmation, counter-screen for GAA850 frataxin promoter activator project, cell-based, luminescence, HEK293, lucGAA30, triplicate; HEK293 lucGAA30 FXN promoter luciferase, 24 h; DMSO = 0%, 5 µM ipriflavone = 100%; 1,900 tested, 66% active; activation, % at 6 µM; AID 588350, 2011; shares compounds with GAA850 FXN act;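 active means mean activation above the mean of solvent-only control wells plus 3 SD, cut at about 22% in these data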;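 further: counterscreen of GAA850 promoter hits where activity marks nonselective or luminescence artifacts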
# GAA850 confirm: FXN GAA850 promoter activators in reporter cells, confirmation, cell-based, luminescence, HEK293 lucGAA850, triplicate; shares compounds with GAA850 FXN act; HEK293 lucGAA850 FXN promoter luciferase reporter, 24 h; 100% = activation by SAHA; activation, % at 6 µM; 1,900 tested, 86% active; AID 588351, 2011;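 active means mean activation above a set limit taken from the primary screen, cut at about 8% in these data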;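 further: 0% = DMSO wells and 100% = 10 µM SAHA wells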
# Starred values were filed as active, the others as inactive; i = inactive; . = no result given.
SMILES,Rce1 inh,procasp3 activ,Lipid droplet,procasp7 counter,p-CIP stab down,GAA850 FXN act,GAA30 counter,GAA850 confirm
COc1ccc(NC(=O)C2CCCN2S(=O)(=O)c2ccc3c(c2)C(C)(C)C(=O)N3C)cc1 (centres undefined),.,.,.,.,.,-2,.,.
CCCCC1(CC(=O)OCC)C(=O)N(c2ccccc2)N(c2ccccc2)C1=O,i,-1,-50,-13,-4,9.1*,14,9.7*
Nc1ccc2nc(-c3cc(Cl)c(N)c(Cl)c3)[nH]c2c1,i,7,-6,9,-17,8.3*,160*,50*
O=C(NCCc1ccc(O)c(O)c1)C1COc2ccccc2O1 (centres undefined),i,-14,-6,-30,-9,8.8*,22,18*
CCCCC1(Cc2cccc([N+](=O)[O-])c2)C(=O)N(c2ccccc2)N(c2ccccc2)C1=O,i,4,-46,6,-8,8.2*,-1,7
Cc1c(C(=O)NCc2cccs2)sc(=O)n1Cc1ccc(S(C)(=O)=O)cc1,.,.,.,.,.,-3,.,.
CCOC(=O)C(NC(=O)c1ccccc1)(OCc1ccc(F)cc1)C(F)(F)F (centres undefined),i,3,43,9,-5,-1,.,.
Cc1ccc(CNc2ccc3c(c2)ncn3C(C)(C)C)cc1,i,2,18,-10,7,10.0*,107*,37*
CCN(CC)S(=O)(=O)c1ccc(OC)nc1,i,-1,.,-1,-18,11*,20,6
Cc1cc(NC(=O)c2ccc3nc(C)sc3c2)no1,i,-6,5,-14,-7,7.7*,111*,33*
O=C1C=CC(=O)c2c(O)c(N3CCN(CCOCCO)CC3)c(Br)c(O)c21,.,.,.,.,.,14*,-98,-30
Cc1cccc(NC(=O)CCS(=O)(=O)c2ccc3c(c2)NC(=O)CS3)n1,i,-1,2,-6,5,-1,.,.
O=C(CN1C(=O)/C(=C\c2ccccc2Cl)Oc2ccccc21)NCc1cccnc1,i,0,-12,14,-7,2,.,.
Brc1ccc(/C=N/Nc2ccccn2)cc1,.,-13,3,-3,1,9.5*,105*,39*
Cc1cc(NC(=O)c2ccc(Cl)cc2)no1,i,9,-3,-3,-4,3,.,.
Cc1cccc(S(=O)(=O)NC(=O)C2(C)CCN2C(=O)CCC2CCCC2)c1 (centres undefined),.,.,.,.,.,1,.,.
O=C(COC(=O)c1ccccc1NCCO)NNC(=O)c1cccs1,i,-7,.,4,.,1,.,.
COc1cccc(C(=O)Nc2nnc(-c3ccccc3)s2)c1,i,.,.,.,0,8.0*,80*,35*
O=C(O)c1ccc(-c2nc(-c3ccc(Cl)cc3)cs2)cc1,i,.,12,.,-4,6,.,.
Cc1ccc(S(=O)(=O)NCCC(=O)N2CCN(c3cccc(Cl)c3)CC2)cc1C,i,6,-15,-9,-2,11*,-5,1
COc1ccc(C(=O)/C(=C\c2ccco2)N2C=CC=CC2=C(C#N)C#N)cc1,i,-4,.,-5,-17,-14,.,.
CCOc1ccc2nc(C)cc(Nc3cccc([N+](=O)[O-])c3)c2c1,i,2,15,-6,-5,7.7*,26*,20*
COc1ccc(NC(=O)Cn2c(CCC(=O)O)ccc2-c2ccccc2)cc1,i,1,3,-3,-12,-2,.,.
COc1ccc(C(CNC(=O)CN2C(=O)NC3(CCCC3)C2=O)N(C)C)cc1 (centres undefined),i,1,6,-2,-17,3,.,.
O=C(O)c1cccc2c(/C=N/Nc3ccccn3)c[nH]c12,.,-1,-8,2,-6,0,.,.
SMILES,Rce1 inh,procasp3 activ,Lipid droplet,procasp7 counter,p-CIP stab down,GAA850 FXN act,GAA30 counter,GAA850 confirm
COc1ccc(-c2csc(-c3ccc(C(=O)O)cc3)n2)cc1,i,2,-2,0,13,9.8*,85*,37*
COC(=O)CN1C(c2ccc(Cl)cc2)=Nc2ccc(Cl)cc2C1c1ccccc1 (centres undefined),i,17,-17,5,4,13*,14,11*
CSc1ncccc1C(=O)NNC(=O)c1ccc(NS(=O)(=O)c2cccs2)cc1,i,-2,.,2,.,2,.,.
O=C(O)c1ccc(-c2nc(-c3ccc(Cl)cc3Cl)cs2)cc1,i,3,4,2,2,8.2*,113*,44*
CCc1cccc2c(SCC(=O)NCC3CCCO3)nc(-c3ccc(F)cc3)nc12 (centres undefined),i,14,13,9,-16,0,.,.
CCc1ccc2oc(-c3cc(N)cc(C)c3O)nc2c1,.,-8,-19,3,10,7.7*,81*,40*
O=c1nc(N/N=C/c2c[nH]c3ccccc23)cn[nH]1,.,-3,-30,-7,3,7.8*,103*,24*
C=CCSc1nc(N)c2c(C)c(C)sc2n1,i,0,.,-4,6,8.2*,55*,20*
C[C@@H](NC(=O)/C(C#N)=C/c1ccc(O)c(O)c1)c1ccccc1,.,-22,.,-24,.,3,.,.
O=c1cnnc(N/N=C/c2c[nH]c3ccccc23)[nH]1,i,3,5,-2,1,1,.,.
COc1ccc(/C=C(/C(=O)c2cccs2)N2C=CC=CC2=C(C#N)C#N)cc1,i,.,-4,.,-14,14*,-1,22*
COc1cccc(NC(=O)c2ccc3nc(C)sc3c2)c1,i,-3,-9,6,-4,7.6*,120*,40*
COc1ccc2c(c1)oc(=O)c1cc(OC)ccc12,i,-4,27,-11,-6,7.9*,122*,44*
Cc1n[nH]c(C)c1S(=O)(=O)N(CC(=O)NC1CCCC1)c1ccc(C(C)C)cc1,i,1,.,18,-17,8.2*,21,9.5*
